FN deposition inh = inhibitors of fibronectin matrix deposition, primary screen, AH1F cells, Alexa488-fibronectin fluorescence, plate reader; AH1F fibroblasts, overnight; inhibition, % at 12.6 µM; hit rate 0.086% among 350,000; AID 743247, 2014;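 active = mean inhibition across replicates of 30% or more, regardless of how many single replicates reach that level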;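 note: positive control wells lacked labelled fibronectin entirely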
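Assay system: AH1F fibroblast monolayer, labelled fibronectin deposition. Amount: 10000 cells per well. Also added: labelled fibronectin 24 nM. Compound: single-point pinned compound. Incubation: cell attachment 1 h, compound and FN exposure overnight. Detection: fluorescence after three HBSS washes, excitation 485 nm, emission 525 nm. Read-out: inhibition of fibronectin deposition signal.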
CaV13 ICDI inh = Disruptors of the CACNA1D IQ motif to Ca2+-dependent inactivation inhibitor domain association, primary screening, Förster resonance energy transfer in intact living …; HEK cells, CFP/YFP FRET ICDI-IQ, plate reader, 10 min; percent FRET-ratio fall versus neutral wells; inhibition, % at 12.3 µM; hit rate 0.098% among 340,000;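 active = mean replicate inhibition of at least 30% and at least 1% of replicates passing that level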;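 note: 0% = median of the neutral control wells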
SR-BI DiI-HDL act = activators of SR-BI mediated DiI-HDL uptake, primary screen, ldlA[mSR-BI] CHO cells, DiI fluorescence; 3 h; 100 = double the neutral-control signal; activation, % at 12.5 µM; hit rate 0.096% among 320,000;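 active = mean replicate activation of at least 60% and every replicate at or above 60%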;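 note: 0% = median plate neutral-control signal and 100% = twice that signal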
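material = CHO ldlA[mSR-BI] cells | medium = Ham's F12 with 0.5% BSA, HEPES 25 mM, pH 7.4 | reagent = fluorescent DiI-HDL, 10 µg/mL final | compound dosing = single-point compound dose | incubation = 3 h, 37 °C | measured by = bottom-read fluorescence, 550/595 nm | measure = HDL uptake via cellular fluorescence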
SR-BI DiI inh = inhibitors of SR-BI mediated HDL lipid uptake, primary screen, ldlA[mSR-BI] cells, fluorescence, single point; Scavenger receptor class B member 1 (Mus musculus), Q61009; ldlA[mSR-BI] CHO cells, DiI-HDL uptake fluorescence, 3 h; inhibition, % at 12.5 µM; hit rate 0.96% among 320,000;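 active = mean replicate inhibition of at least 70% and a set share of replicates each scoring 70 or more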;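 note: 0% = median of neutral control wells and 100% = median of positive control wells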
Target sequence (Q61009 whole entry, looked up): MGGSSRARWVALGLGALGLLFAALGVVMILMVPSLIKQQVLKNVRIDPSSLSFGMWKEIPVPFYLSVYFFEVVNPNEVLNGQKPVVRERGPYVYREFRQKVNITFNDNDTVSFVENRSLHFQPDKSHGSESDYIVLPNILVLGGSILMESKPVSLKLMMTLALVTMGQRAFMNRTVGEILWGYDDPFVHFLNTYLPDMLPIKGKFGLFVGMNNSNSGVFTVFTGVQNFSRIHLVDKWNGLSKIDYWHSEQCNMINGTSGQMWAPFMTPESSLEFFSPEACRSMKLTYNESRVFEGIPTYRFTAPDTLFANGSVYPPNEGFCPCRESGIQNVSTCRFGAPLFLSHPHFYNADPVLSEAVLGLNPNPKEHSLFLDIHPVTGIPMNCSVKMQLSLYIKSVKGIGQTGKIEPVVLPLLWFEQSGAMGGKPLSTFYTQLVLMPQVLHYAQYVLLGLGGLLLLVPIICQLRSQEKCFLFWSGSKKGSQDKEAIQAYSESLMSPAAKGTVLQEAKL
Efflux pump inh = inhibitors of Candida efflux pumps in yeast, primary screen, S. cerevisiae, Nile Red, multiplex | S. cerevisiae Candida pump triplex | inhibition, % at 10 µM | hit rate 0.44% among 330,000;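 active = plate passing quality check with inhibition over a set limit, or well fluorescence over plate mean plus 4 SD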;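 note: Nile Red retained in pooled yeast measured as flow cytometry median fluorescence; 0% = buffer negative control and 100% = Enniatin B positive control; higher means more Nile Red kept so more efflux inhibition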
Cmpd fluor yeast = flagged as fluorescent in efflux inhibitor counter-screen | AID 588517 | S. cerevisiae AD/pABC3, compound fluorescence, flow cytometry | hit rate 4% among 1,700 | fluorescence ratio to DMSO, % at 10 µM | shares compounds with Efflux pump inh;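 active = fluorescence ratio to DMSO above its plate's cutoff, the plate mean ratio plus 5 SD, cut at about 210% in these data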;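 note: unstained yeast with no Nile Red so the signal is compound autofluorescence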
CaMdr1 efflux inh = inhibitors of Candida albicans Mdr1 efflux, confirmation, flow cytometry, singleplex, Cherry Pick1 set; shares compounds with Efflux pump inh; hit rate 1% among 1,700; inhibition, % at 10 µM; AID 588518, 2011; S. cerevisiae AD/CaMDR1, Nile Red efflux; in the data active = inhibition above about 26%;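 note: 0% = DMSO vehicle and 100% = reference inhibitor; higher means more Nile Red retained so more efflux inhibition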
Cdr2 pump inh = inhibitors of Candida albicans Cdr2 efflux pump, confirmation, S. cerevisiae AD/CaCDR2, flow cytometry, cherry pick 1, singleplex | Nile Red retention | hit rate 4% among 1,700 | Nile Red retention ratio vs DMSO, % at 10 µM | shares compounds with Efflux pump inh; in the data active = Nile Red retention ratio vs DMSO above about 190%;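 note: higher ratio means more blocking of Cdr2 efflux of the dye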
CaCdr1 efflux inh = inhibitors of Candida albicans Cdr1 efflux pump, confirmation, S. cerevisiae AD/CaCDR1, flow cytometry, cherry pick 1, singleplex | shares compounds with Efflux pump inh | Nile Red efflux | inhibition, % at 10 µM | hit rate 1% among 1,700;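 active = inhibition above the screen-wide mean plus twice its standard deviation, cut at about 32% in these data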
* = called active by the depositor. In the library only some 1.2% were active in any assay of this set; here they are far more common.

How did CCOC(=O)N1CCC(Nc2cc(C)nc3c(-c4ccccc4OC)c(C)nn23)CC1 do in these assays?
FN deposition inh: 3; CaV13 ICDI inh: -5; SR-BI DiI-HDL act: -9; SR-BI DiI inh: 9; Efflux pump inh: 0

What do the screens show for `O=C(C1CCC1)N1CCc2cc(S(=O)(=O)NCCN3CCN(c4ccccc4F)CC3)ccc21`?
SR-BI DiI-HDL act: -14; SR-BI DiI inh: 14; Efflux pump inh: 1.1*; Cmpd fluor yeast: 87; CaMdr1 efflux inh: 0; Cdr2 pump inh: 100; CaCdr1 efflux inh: 0

How did COc1cc(Br)c(/C=C/c2ccc3cccc(O)c3n2)cc1OC do in these assays?
FN deposition inh: 10; CaV13 ICDI inh: -17; Efflux pump inh: 0

What do the screens show for `CCN1C(=O)[C@H]2[C@@H](c3ccc(-c4cccc(Cl)c4)cc3)N3CCCC[C@@]3(C(=O)OC)[C@H]2C1=O`?
FN deposition inh: -11; CaV13 ICDI inh: -11; SR-BI DiI-HDL act: 7; SR-BI DiI inh: -7; Efflux pump inh: 0.7*; Cmpd fluor yeast: 98; CaMdr1 efflux inh: 0; Cdr2 pump inh: 119; CaCdr1 efflux inh: 0

What do the screens show for `CCOc1c2ccc(C(=O)NC3CCCc4ccccc43)cc2nn1C` (configuration not stated)?
FN deposition inh: -1; CaV13 ICDI inh: -10; SR-BI DiI-HDL act: -17; SR-BI DiI inh: 17; Efflux pump inh: 0

Results for O=C(O)CNS(=O)(=O)c1ccc2c3c(cccc13)C(=O)N2 ?
FN deposition inh: -3; CaV13 ICDI inh: -3; SR-BI DiI-HDL act: 16; SR-BI DiI inh: -16; Efflux pump inh: 0.7*; Cmpd fluor yeast: 111; CaMdr1 efflux inh: 0; Cdr2 pump inh: 100; CaCdr1 efflux inh: 0

What do the screens show for `COc1ccc(C(=O)N2CCN(c3ccccc3)CC2)cc1S(=O)(=O)N1CCCC1`?
FN deposition inh: -1; CaV13 ICDI inh: -7; SR-BI DiI inh: 30; Efflux pump inh: 6.2*; Cmpd fluor yeast: 109; CaMdr1 efflux inh: 0; Cdr2 pump inh: 110; CaCdr1 efflux inh: 0

How did c1ccc(-c2sc3ccccc3c2-c2ccc(OCCN3CCOCC3)cc2)cc1 do in these assays?
SR-BI DiI-HDL act: -7; SR-BI DiI inh: 7; Efflux pump inh: 0

How did CN(C)C(=O)C[C@H]1CC[C@@H]2[C@H](COC[C@@H](O)CN2Cc2ccc(C(F)(F)F)cc2)O1 do in these assays?
FN deposition inh: -9

Results for O=C(CN1C(=O)c2ccccc2S1(=O)=O)Nc1ccon1 ?
FN deposition inh: -7; CaV13 ICDI inh: -2; SR-BI DiI-HDL act: 11; SR-BI DiI inh: -11; Efflux pump inh: 1.1*; Cmpd fluor yeast: 100; CaMdr1 efflux inh: 0; Cdr2 pump inh: 106; CaCdr1 efflux inh: 0

What do the screens show for `CCOC(=O)c1cc2sccc2n1CC(=O)c1ccc2c(c1)OCCO2`?
CaV13 ICDI inh: -9; SR-BI DiI-HDL act: -3; SR-BI DiI inh: 3; Efflux pump inh: 0.5*; Cmpd fluor yeast: 102; CaMdr1 efflux inh: 0; Cdr2 pump inh: 95; CaCdr1 efflux inh: 0

How did Cc1ccc(S(=O)(=O)N2CCC(C(=O)N[C@@H](C)C(=O)Nc3ccc(F)cc3)CC2)cc1 do in these assays?
FN deposition inh: 5; CaV13 ICDI inh: -2; SR-BI DiI-HDL act: -2; SR-BI DiI inh: 2; Efflux pump inh: 0.8*; Cmpd fluor yeast: 112; CaMdr1 efflux inh: 0; Cdr2 pump inh: 119; CaCdr1 efflux inh: 0

What do the screens show for `CCCCNC(=O)OCC(CC)NC(=O)OC(C)C` (configuration not stated)?
CaV13 ICDI inh: -1; SR-BI DiI-HDL act: -1; SR-BI DiI inh: 1; Efflux pump inh: 1.9*; Cmpd fluor yeast: 101; CaMdr1 efflux inh: 0; Cdr2 pump inh: 106; CaCdr1 efflux inh: 0

What do the screens show for `Cc1ccc2[nH]c(C)c(/C=C/c3cc[n+](C)cc3)c2c1`?
FN deposition inh: -254; CaV13 ICDI inh: -42; SR-BI DiI-HDL act: 12; SR-BI DiI inh: -12; Efflux pump inh: 20*; Cmpd fluor yeast: active; CaMdr1 efflux inh: 16; Cdr2 pump inh: 317*; CaCdr1 efflux inh: 15

Results for CCCCN1C(=O)C(=O)N(CC(=O)N2CCN(c3ccccc3)CC2)C1=O ?
FN deposition inh: -1; CaV13 ICDI inh: -6; SR-BI DiI-HDL act: 12; SR-BI DiI inh: -12; Efflux pump inh: 0

What do the screens show for `COc1cccc(-c2sc3ccc(OC)cc3c2-c2ccc(OCCN3CCOCC3)cc2)c1`?
FN deposition inh: -3; CaV13 ICDI inh: -5; SR-BI DiI-HDL act: -31; SR-BI DiI inh: 31; Efflux pump inh: 70*; Cmpd fluor yeast: 91; CaMdr1 efflux inh: 13; Cdr2 pump inh: 102; CaCdr1 efflux inh: 67*

What do the screens show for `COC(=O)C[C@H]1C=C[C@@H](NS(=O)(=O)c2ccccc2F)[C@@H](CO)O1`?
FN deposition inh: 4

What do the screens show for `O=C(O)CC(C(=O)O)N1C(=O)/C(=C/c2ccc(-c3nc4ccccc4s3)o2)SC1=S` (configuration not stated)?
CaV13 ICDI inh: -7; SR-BI DiI-HDL act: 15; SR-BI DiI inh: -15; Efflux pump inh: 0; Cmpd fluor yeast: 101; CaMdr1 efflux inh: 0; Cdr2 pump inh: 107; CaCdr1 efflux inh: 0

What do the screens show for `O=C(NCCN1CCOCC1)c1ccc(NC(=O)c2ccc(Br)o2)cc1`?
FN deposition inh: 1; CaV13 ICDI inh: -6

Results for COc1cccc(NC(=O)C(=O)N/N=C/c2cc(C)n(-c3ccc(Cl)c(Cl)c3)c2C)c1 ?
CaV13 ICDI inh: -7; SR-BI DiI-HDL act: -66; SR-BI DiI inh: 66; Efflux pump inh: 0.7*; Cmpd fluor yeast: 113; CaMdr1 efflux inh: 0; Cdr2 pump inh: 106; CaCdr1 efflux inh: 0

What do the screens show for `O=C(COC(=O)c1ccc(O)cc1O)NCCN1C(=O)CSC1=O`?
FN deposition inh: -8; CaV13 ICDI inh: -5; SR-BI DiI-HDL act: 20; SR-BI DiI inh: -20; Efflux pump inh: 0; Cmpd fluor yeast: 100; CaMdr1 efflux inh: 0; Cdr2 pump inh: 97; CaCdr1 efflux inh: 0
